# Assay results as given in ChEMBL document CHEMBL1153055, “Synthesis and evaluation of 5-benzylidene(thio)barbiturate-beta-D-glycosides as mushroom tyrosinase inhibitors” (Bioorg Med Chem Lett, 2009).
# pIC50: −log10 of the molar value. Active and inactive are the calls of the source. The rule behind the calls is not given here.
# Molecular target: T1, Tyrosinase (Agaricus bisporus) (UniProt O42713)
# T1 sequence (whole entry): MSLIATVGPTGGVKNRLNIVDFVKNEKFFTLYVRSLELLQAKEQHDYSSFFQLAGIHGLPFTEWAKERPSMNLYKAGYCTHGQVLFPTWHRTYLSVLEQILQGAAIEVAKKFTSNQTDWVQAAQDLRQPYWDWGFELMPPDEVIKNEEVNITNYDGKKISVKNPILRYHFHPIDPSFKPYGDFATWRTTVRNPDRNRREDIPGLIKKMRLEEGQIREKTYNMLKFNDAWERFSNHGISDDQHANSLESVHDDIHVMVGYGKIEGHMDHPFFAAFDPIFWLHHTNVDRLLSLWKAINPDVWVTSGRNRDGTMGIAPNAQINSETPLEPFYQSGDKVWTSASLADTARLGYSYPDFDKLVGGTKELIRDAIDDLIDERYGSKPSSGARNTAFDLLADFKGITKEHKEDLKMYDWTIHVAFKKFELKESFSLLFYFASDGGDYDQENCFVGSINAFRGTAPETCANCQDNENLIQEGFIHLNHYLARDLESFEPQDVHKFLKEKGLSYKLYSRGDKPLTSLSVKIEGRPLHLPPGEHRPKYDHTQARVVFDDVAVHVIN
# Test: Irreversible inhibition of mushroom tyrosinase assessed as oxidation of L-DOPA at 0.8 mmol/L […]
# Details: not given
# How it was run: (§1)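 Mushroom tyrosinase was run with L-DOPA as substrate. Enzyme concentration was varied at fixed inhibitor levels of 0, 0.5, 0.8 and 1.0 mmol/L. Rate (V) was plotted against enzyme concentration [E] for each inhibitor level to judge whether inhibition was reversible or irreversible.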
row,Compound,inhibition
1,CC(=O)OC[C@H]1O[C@@H](Oc2ccc(C=C3C(=O)NC(=O)NC3=O)cc2O)[C@H](OC(C)=O)[C@@H](OC(C)=O)[C@@H]1OC(C)=O,Active

# Molecular target: T2, Tyrosinase (Agaricus bisporus, UniProt O42713)
# T2 sequence (O42713 whole entry): T1 sequence (whole entry)
# Test: Inhibition of diphenolase activity of mushroom tyrosinase
# Details: not given
row,Compound,pIC50
1,CC(=O)OC[C@H]1O[C@@H](Oc2cccc(C=O)c2)[C@H](OC(C)=O)[C@@H](OC(C)=O)[C@@H]1OC(C)=O,< 2.52
2,CC(=O)OC[C@H]1O[C@@H](Oc2ccccc2C=C2C(=O)NC(=O)NC2=O)[C@H](OC(C)=O)[C@@H](OC(C)=O)[C@@H]1OC(C)=O,< 2.52
3,CC(=O)OC[C@H]1O[C@@H](Oc2ccccc2C=C2C(=O)NC(=S)NC2=O)[C@H](OC(C)=O)[C@@H](OC(C)=O)[C@@H]1OC(C)=O,3.37
4,CC(=O)OC[C@H]1O[C@@H](Oc2ccc(C=C3C(=O)NC(=O)NC3=O)cc2O)[C@H](OC(C)=O)[C@@H](OC(C)=O)[C@@H]1OC(C)=O,3.89
5,CC(=O)OC[C@H]1O[C@@H](Oc2ccc(C=C3C(=O)NC(=O)NC3=O)cc2)[C@H](OC(C)=O)[C@@H](OC(C)=O)[C@@H]1OC(C)=O,2.90
6,CC(=O)OC[C@H]1O[C@@H](Oc2ccc(C=C3C(=O)NC(=S)NC3=O)cc2O)[C@H](OC(C)=O)[C@@H](OC(C)=O)[C@@H]1OC(C)=O,4.30
7,O=C1NC(=S)NC(=O)C1=Cc1ccc(O[C@@H]2O[C@H](CO)[C@@H](O)[C@@H](O)[C@H]2O)cc1,2.94
8,CC(=O)OC[C@H]1O[C@@H](Oc2ccc(C=C3C(=O)NC(=S)NC3=O)cc2)[C@H](OC(C)=O)[C@@H](OC(C)=O)[C@@H]1OC(C)=O,3.64
9,CC(=O)OC[C@H]1O[C@@H](Oc2ccc(C=C3C(=O)NC(=O)NC3=O)cc2)[C@H](OC(C)=O)[C@H](OC(C)=O)[C@@H]1OC(C)=O,2.82
10,O=C1NC(=O)C(=Cc2ccc(O[C@@H]3O[C@H](CO)[C@@H](O)[C@@H](O)[C@H]3O)cc2)C(=O)N1,2.79
11,CC(=O)OC[C@H]1O[C@@H](Oc2ccc(C=C3C(=O)NC(=S)NC3=O)cc2)[C@H](OC(C)=O)[C@H](OC(C)=O)[C@@H]1OC(C)=O,3.47
12,CC(=O)OC[C@H]1O[C@@H](Oc2ccc(C=O)cc2)[C@H](OC(C)=O)[C@H](OC(C)=O)[C@@H]1OC(C)=O,3.11
13,CC(=O)OC[C@H]1O[C@@H](Oc2ccccc2C=O)[C@H](OC(C)=O)[C@@H](OC(C)=O)[C@@H]1OC(C)=O,< 2.52
14,CC(=O)OC[C@H]1O[C@@H](Oc2ccc(C=O)c(O)c2)[C@H](OC(C)=O)[C@@H](OC(C)=O)[C@@H]1OC(C)=O,< 2.52
15,CC(=O)OC[C@H]1O[C@@H](Oc2cccc(C=C3C(=O)NC(=O)NC3=O)c2)[C@H](OC(C)=O)[C@@H](OC(C)=O)[C@@H]1OC(C)=O,< 2.52
16,CC(=O)OC[C@H]1O[C@@H](Oc2ccc(C=C3C(=O)NC(=O)NC3=O)c(O)c2)[C@H](OC(C)=O)[C@@H](OC(C)=O)[C@@H]1OC(C)=O,2.76
17,CC(=O)OC[C@H]1O[C@@H](Oc2ccc(C=O)cc2O)[C@H](OC(C)=O)[C@@H](OC(C)=O)[C@@H]1OC(C)=O,3.37
18,CC(=O)OC[C@H]1O[C@@H](Oc2cccc(C=C3C(=O)NC(=S)NC3=O)c2)[C@H](OC(C)=O)[C@@H](OC(C)=O)[C@@H]1OC(C)=O,3.06
19,CC(=O)OC[C@H]1O[C@@H](Oc2ccc(C=C3C(=O)NC(=S)NC3=O)c(O)c2)[C@H](OC(C)=O)[C@@H](OC(C)=O)[C@@H]1OC(C)=O,3.55

# Molecular target: T1, Tyrosinase (Agaricus bisporus)
# Test: Irreversible inhibition of mushroom tyrosinase assessed as oxidation of L-DOPA at 1 mmol/L […]
# Details: not given
# How it was run: as §1
row,Compound,inhibition
1,CC(=O)OC[C@H]1O[C@@H](Oc2ccc(C=C3C(=O)NC(=S)NC3=O)cc2O)[C@H](OC(C)=O)[C@@H](OC(C)=O)[C@@H]1OC(C)=O,Active

# Molecular target: T1, Tyrosinase (Agaricus bisporus)
# Details: 0.5 mmol/L
row,Compound,inhibition
1,CC(=O)OC[C@H]1O[C@@H](Oc2ccc(C=O)cc2O)[C@H](OC(C)=O)[C@@H](OC(C)=O)[C@@H]1OC(C)=O,Active
